ChEMBL document CHEMBL2057169, “Discovery of novel tricyclic compounds as squalene synthase inhibitors” (Bioorg Med Chem, 2012)

Key:
Squalene synthase = biological target: T1, Squalene synthase (Rattus norvegicus, UniProt Q02769); assay: Inhibition of squalene synthase in rat hepatic cells; type: cell-based
T1 sequence (Q02769 whole entry): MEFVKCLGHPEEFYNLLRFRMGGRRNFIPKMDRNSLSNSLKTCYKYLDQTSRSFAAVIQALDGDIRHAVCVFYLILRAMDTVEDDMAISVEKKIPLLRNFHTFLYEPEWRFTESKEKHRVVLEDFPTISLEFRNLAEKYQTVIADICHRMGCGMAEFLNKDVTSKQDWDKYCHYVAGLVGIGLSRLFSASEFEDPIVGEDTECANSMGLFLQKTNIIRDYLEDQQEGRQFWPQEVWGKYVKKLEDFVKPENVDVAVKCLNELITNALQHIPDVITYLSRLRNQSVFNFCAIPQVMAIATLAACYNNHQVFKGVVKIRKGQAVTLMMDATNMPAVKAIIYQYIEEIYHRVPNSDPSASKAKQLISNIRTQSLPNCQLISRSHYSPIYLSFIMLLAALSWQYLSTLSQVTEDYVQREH

Hepatocyte = assay: Inhibition of cholesterol synthesis in rat hepatocytes assessed as formation of cholesterol using [14C]mevalonolactone as substrate after 1 hr by radioactivity assay; type: functional, cell-based
Procedure, shortened: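 Rat hepatocytes isolated by two-step portal-vein perfusion (EGTA buffer, then 0.05% collagenase). Cells were kept if viability was over 80% by trypan blue and seeded at 10^6 cells/well in DMEM with 10% LPDS. Next day they got 5% LPDS medium with inhibitor at 0–3000 nM for 1 h at 37 °C, then [14C]mevalonolactone for 1 h. Lysates were saponified, [14C]cholesterol corrected by [3H]cholesterol recovery and BCA protein, and % inhibition taken versus 0 nM wells. Triplicate wells; three experiments.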

marmosets [1] = assay: Lipid lowering effect in marmosets assessed as reduction in plasma non HDL-cholesterol level at 100 mg/kg, po administered once daily for 7 days; type: functional; details: Callitrichinae sp., in Callithrix jacchus, 168 h
Procedure, shortened: (§1)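 Common marmosets, n = 8 per group, matched for body weight and plasma lipids. They were dosed orally at 100 mg/kg in 0.5% methylcellulose (5 ml/kg) once daily for 7 days. Nonfasted blood was drawn before dosing and the morning after the last dose. HDL was precipitated, then its cholesterol assayed enzymatically; non-HDL = total minus HDL cholesterol. Change was expressed relative to pre-values.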

marmosets [2] = assay: Lipid lowering effect in marmosets assessed as reduction in plasma triglyceride level at 100 mg/kg, po administered once daily for 7 days; type: functional; details: Callitrichinae sp., in Callithrix jacchus, 168 h; procedure, shortened: as §1
marmosets [3] = assay: Lipid lowering effect in marmosets assessed as reduction in plasma HDL-cholesterol level at 100 mg/kg, po administered once daily for 7 days; type: functional; details: Callitrichinae sp., in Callithrix jacchus, 168 h; procedure, shortened: as §1
Rattus norvegicus = assay: Inhibition of cholesterol synthesis in Wistar rat liver assessed as reduction of [14C]-cholesterol level at 3 mg/kg, po administered as single dose measured after 1 hr by liquid scintillation counting; type: functional
Procedure, shortened: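 Male Wistar rats, 6 weeks old, n = 4-6, dosed orally at 3 mg/kg in 0.5% methylcellulose, with equimolar NaOH or NaHCO3 added; vehicle-only controls. At 1 h, [14C]mevalonic acid (5 µCi/5 ml/kg) was given ip, and rats were killed 1 h later.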

marmosets [4] = assay: Lipid lowering effect in marmosets assessed as reduction in plasma total cholesterol level at 100 mg/kg, po administered once daily for 7 days; type: functional; details: Callitrichinae sp., in Callithrix jacchus, 168 h; procedure, shortened: as §1

Row | IC50 (Squalene synthase) | Compound | IC50 (Hepatocyte) | inhibition in vivo at 100 mg/kg (marmosets [1]) | inhibition in vivo at 100 mg/kg (marmosets [2]) | inhibition in vivo at 100 mg/kg (marmosets [3]) | inhibition in vivo at 3 mg/kg (Rattus norvegicus) | inhibition in vivo at 100 mg/kg (marmosets [4])
1 | 220 nM | COC(=O)CC1OC(c2cccc(OC)c2OC)c2cc(Cl)ccc2-n2cccc21 (racemic) | – | – | – | – | – | –
2 | 3.3 nM | COc1cccc(C2OC(CC(=O)O)c3cccn3-c3ccc(Cl)cc32)c1OC (racemic) | 250 nM | – | – | – | – | –
3 | 0.51 nM | COc1cccc([C@H]2O[C@H](CCn3cc(CC(=O)O)nn3)c3cccn3-c3ccc(Cl)cc32)c1OC | 24 nM | 21% | 24% | -8% | 66% | 10%
4 | 4.3 nM | COc1cccc([C@H]2O[C@H](CC(=O)N3CCN(CC(=O)O)CC3)c3cccn3-c3ccc(Cl)cc32)c1OC | 150 nM | – | – | – | – | –
5 | 1.7 nM | CCC(CC)(OCc1cn(CC[C@H]2O[C@H](c3cccc(OC)c3OC)c3cc(Cl)ccc3-n3cccc32)nn1)C(=O)O | 14 nM | – | – | – | 45% | –
6 | 0.8 nM | COc1cccc([C@H]2O[C@H](CCC(=O)N3CCC(OCC(=O)O)CC3)c3cccn3-c3ccc(Cl)cc32)c1OC | 7.2 nM | – | – | – | 18% | –
7 | 2.9 nM | COc1cccc([C@H]2O[C@H](CC(=O)NCCC(=O)O)c3cccn3-c3ccc(Cl)cc32)c1OC | 160 nM | – | – | – | – | –
8 | 2.1 nM | COc1cccc([C@H]2O[C@H](CCn3cc(C(=O)O)cn3)c3cccn3-c3ccc(Cl)cc32)c1OC | 54 nM | – | – | – | 56% | –
9 | 7.6 nM | COc1cccc(C2OC(CC(=O)O)c3ccc(CN4CCOCC4)n3-c3ccc(Cl)cc32)c1OC (racemic) | 160 nM | – | – | – | – | –
10 | – | COc1cccc([C@H]2O[C@H](CC(=O)N3CCC(CC(=O)O)CC3)c3cccn3-c3ccc(Cl)cc32)c1OC | 49 nM | 9% | 28% | -11% | – | 4%
11 | 2.4 nM | COc1cccc([C@H]2O[C@H](CCC(=O)N3CCC(CC(=O)O)CC3)c3cccn3-c3ccc(Cl)cc32)c1OC | 93 nM | – | – | – | 35% | –
12 | 0.9 nM | COc1cccc([C@H]2O[C@H](CCC(=O)N3CCC(COCC(=O)O)CC3)c3cccn3-c3ccc(Cl)cc32)c1OC | 10 nM | – | – | – | 7% | –
13 | – | COc1cccc([C@H]2O[C@H](CC(=O)N3CCC(CC(=O)O)CC3)C(=O)N(CC(C)(C)COC(C)=O)c3ccc(Cl)cc32)c1OC [LAPAQUISTAT ACETATE] | – | 29% | 25% | 14% | – | 23%
14 | 1.6 nM | COc1cccc([C@H]2O[C@H](CCC(=O)N3CCOC(C(=O)O)C3)c3cccn3-c3ccc(Cl)cc32)c1OC (some centres undefined) | 9.7 nM | – | – | – | 13% | –
15 | 1.4 nM | COc1cccc([C@H]2O[C@H](CCC(=O)N3CCC(OCCC(=O)O)CC3)c3cccn3-c3ccc(Cl)cc32)c1OC | 35 nM | – | – | – | 23% | –
16 | 1.6 nM | COc1cccc([C@H]2O[C@H](CCn3nccc3CC(=O)O)c3cccn3-c3ccc(Cl)cc32)c1OC | 210 nM | – | – | – | 5% | –
17 | 1.1 nM | COc1cccc([C@H]2O[C@H](CCn3nnnc3CC(=O)O)c3cccn3-c3ccc(Cl)cc32)c1OC | 130 nM | – | – | – | – | –
18 | 2.5 nM | COc1cccc([C@H]2O[C@H](CCn3nnc(COC(C)(C)C(=O)O)n3)c3cccn3-c3ccc(Cl)cc32)c1OC | 10 nM | – | – | – | 51% | –
19 | 2.7 nM | COc1cccc(C2OC(CC(=O)N3CCC(CC(=O)O)CC3)c3cccn3-c3ccc(Cl)cc32)c1OC (racemic) | 63 nM | – | – | – | – | –
20 | 2.2 nM | COc1cccc([C@H]2O[C@H](CCC(=O)N3CCN(CC(=O)O)C(=O)C3)c3cccn3-c3ccc(Cl)cc32)c1OC | 11 nM | – | – | – | 1% | –
21 | 0.85 nM | COc1cccc([C@H]2O[C@H](CCn3nnc(CCC(=O)O)n3)c3cccn3-c3ccc(Cl)cc32)c1OC | 70 nM | – | – | – | 64% | –

Row | IC50 (Squalene synthase) | Compound | IC50 (Hepatocyte) | inhibition in vivo at 100 mg/kg (marmosets [1]) | inhibition in vivo at 100 mg/kg (marmosets [2]) | inhibition in vivo at 100 mg/kg (marmosets [3]) | inhibition in vivo at 3 mg/kg (Rattus norvegicus) | inhibition in vivo at 100 mg/kg (marmosets [4])
22 | 440 nM | O=C(O)CC1OC(c2cccc3c2OCCO3)c2cc(Cl)ccc2-n2cccc21 (centres undefined) | – | – | – | – | – | –
23 | 1.1 nM | COc1cccc([C@H]2O[C@H](CCn3nnc(C(C)(C)C(=O)O)n3)c3cccn3-c3ccc(Cl)cc32)c1OC | 58 nM | – | – | – | 44% | –
24 | 1.7 nM | COc1cccc([C@H]2O[C@H](CCn3nnc(C4(C(=O)O)CC4)n3)c3cccn3-c3ccc(Cl)cc32)c1OC | 52 nM | – | – | – | 53% | –
25 | 52 nM | O=C(O)CC1OC(c2cccc(Cl)c2Cl)c2cc(Cl)ccc2-n2cccc21 (centres undefined) | – | – | – | – | – | –
26 | 2.2 nM | COc1cccc([C@H]2O[C@H](CCC(=O)N3CC(C(=O)O)C3)c3cccn3-c3ccc(Cl)cc32)c1OC | 23 nM | – | – | – | 31% | –
27 | 0.89 nM | COc1cccc([C@H]2O[C@H](CCn3nnc(C(=O)O)n3)c3cccn3-c3ccc(Cl)cc32)c1OC | 18 nM | – | – | – | 38% | –
28 | 7 nM | COc1cccc([C@H]2O[C@H](CCC(=O)N3CC(CC(=O)O)C3)c3cccn3-c3ccc(Cl)cc32)c1OC | 36 nM | – | – | – | 41% | –
29 | 2.3 nM | COc1cccc([C@H]2O[C@H](CC(=O)NCC(=O)O)c3cccn3-c3ccc(Cl)cc32)c1OC | 94 nM | – | – | – | – | –
30 | > 600 nM | COc1cccc([C@@H]2O[C@@H](CC(=O)N3CCC(CC(=O)O)CC3)c3cccn3-c3ccc(Cl)cc32)c1OC | – | – | – | – | – | –
31 | 2.3 nM | COc1cccc([C@H]2O[C@H](CC(=O)N3CCC[C@H](C(=O)O)C3)c3cccn3-c3ccc(Cl)cc32)c1OC | 60 nM | – | – | – | – | –
32 | 3.1 nM | COc1cccc([C@H]2O[C@H](CCn3cc(CC(=O)O)cn3)c3cccn3-c3ccc(Cl)cc32)c1OC | 62 nM | – | – | – | 34% | –
33 | 540 nM | COc1cccc(C2OC(CC(=O)O)c3ccc(CN(C)C)n3-c3ccc(Cl)cc32)c1OC (racemic) | – | – | – | – | – | –
34 | 0.69 nM | COc1cccc([C@H]2O[C@H](CCn3cc(COC(C)(C)C(=O)O)nn3)c3cccn3-c3ccc(Cl)cc32)c1OC | 7.3 nM | – | – | – | 36% | –
35 | 0.59 nM | COc1cccc([C@H]2O[C@H](CCn3cc(C(=O)O)nn3)c3cccn3-c3ccc(Cl)cc32)c1OC | 25 nM | – | – | – | 44% | –
36 | 4 nM | COc1cccc([C@H]2O[C@H](CC(=O)Nc3cccc(C(=O)O)c3)c3cccn3-c3ccc(Cl)cc32)c1OC | 150 nM | – | – | – | – | –
37 | 0.68 nM | COc1cccc([C@H]2O[C@H](CCn3cc(COCC(=O)O)nn3)c3cccn3-c3ccc(Cl)cc32)c1OC | 19 nM | – | – | – | 18% | –
38 | 3.4 nM | COc1cccc([C@H]2O[C@H](CC(=O)N3CCC(C(=O)O)CC3)c3cccn3-c3ccc(Cl)cc32)c1OC | 170 nM | – | – | – | – | –
39 | 0.81 nM | COc1cccc([C@H]2O[C@H](CCn3nncc3CC(=O)O)c3cccn3-c3ccc(Cl)cc32)c1OC | 41 nM | – | – | – | 50% | –
40 | > 600 nM | O=C(O)CC1OC(c2cccc3ccccc23)c2cc(Cl)ccc2-n2cccc21 (centres undefined) | – | – | – | – | – | –
41 | 1.6 nM | COc1cccc(C2OC(CC(=O)O)c3ccc(Cl)n3-c3ccc(Cl)cc32)c1OC (racemic) | 560 nM | – | – | – | – | –
42 | 3.1 nM | COc1cccc([C@H]2O[C@H](CCC(=O)O)c3cccn3-c3ccc(Cl)cc32)c1OC | > 1000 nM | – | – | – | – | –
